From ChEMBL document CHEMBL1122444, “Sulfonyliminoimidazolidines. A new class of oral hypoglycemic agents. 2. Mode of action and X-ray structure of 1-[[p-[2-(crotonylamino)ethyl]phenyl]sulfonyl]-3-cyclohexyl-2-iminoimidazolidine” (J Med Chem, 1983)
Values joined by “and” are separate entries in the source; they are usually repeats but may differ in a detail not shown here. Equal values may be shown once. One block for each compound: values may come before it.

Experiments:
Rattus norvegicus [1] = test: […] in normal rats at a hypoglycemic dose of 2.0 mmol/kg; format: functional
Rattus norvegicus [2] = species: Rattus norvegicus; test: In vitro inhibition of glucose oxidation by the compound in isolated rat fat cells; format: functional, cell-based
Summary of the method: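 Epididymal fat cells from five young rats (140–160 g) were isolated by collagenase digestion. They were incubated with D-[1-14C]glucose (40 nCi/flask, 0.1 g glucose/L) across a range of compound concentrations. IC50 was read graphically from % inhibition vs log concentration, reported as mean ± SEM over n experiments.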

Rattus norvegicus [3] = test: Percent change in blood glucose in normal rats at a hypoglycemic dose of 2.0 mmol/kg. against control; format: functional
Summary of the method: (§1)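 Female rats (175–195 g) were fasted 6–9 h and given compound orally as a suspension in 0.5% (w/v) methylcellulose (5 mL/kg). Blood glucose was measured enzymatically 45 min after dosing. Values are mean ± SEM, expressed as percent change against the control group.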

Rattus norvegicus [4] = test: In vivo increase of plasma insulin in normal rats at a hypoglycemic dose of 2.0 mmol/kg; format: functional, organism-based
Oryctolagus cuniculus [5] = species: Oryctolagus cuniculus; test: In vitro insulin release was stimulated by the compound at a concentration of 0.003 mmol/L in rabbit pancreas; format: functional
Summary of the method: (§2)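 Eight rabbit pancreas pieces, pooled from four rabbits per experiment, were incubated in bicarbonate-buffered medium containing 0.6 g/L glucose. Insulin per flask with compound was divided by basal release, taken as the mean of two preceding 20-min periods without compound. Results are mean ± SEM over n experiments.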

Oryctolagus cuniculus [6] = species: Oryctolagus cuniculus; test: In vitro insulin release was stimulated by the compound at a concentration of 0.01 mmol/L in rabbit pancreas; format: functional; summary of the method: as §2
Rattus norvegicus [7] = test: […] in normal rats at a hypoglycemic dose of 0.18 mmol/kg.; format: functional
Rattus norvegicus [8] = test: In vivo increase of plasma insulin in normal rats at a hypoglycemic dose of 0.18 mmol/kg; format: functional, organism-based
Oryctolagus cuniculus [9] = species: Oryctolagus cuniculus; test: In vitro insulin release was stimulated by the compound at a concentration of 0.3 mmol/L in rabbit pancreas; format: functional; summary of the method: as §2
Oryctolagus cuniculus [10] = species: Oryctolagus cuniculus; test: In vitro insulin release was stimulated by the compound at a concentration of 0.1 mmol/L in rabbit pancreas; format: functional; summary of the method: as §2
Oryctolagus cuniculus [11] = species: Oryctolagus cuniculus; test: In vitro insulin release was stimulated by the compound at a concentration of 0.03 mmol/L in rabbit pancreas; format: functional; summary of the method: as §2
Rattus norvegicus [12] = test: In vivo increase of plasma insulin in normal rats at a hypoglycemic dose of 0.0084 […]; format: functional, organism-based
Rattus norvegicus [13] = test: Percent change in plasma insulin in normal rats at a hypoglycemic dose of 0.0084 mmol/kg against control
Rattus norvegicus [14] = species: Rattus norvegicus; test: Percent change in blood glucose against control; format: functional; summary of the method: as §1
Rattus norvegicus [15] = species: Rattus norvegicus; test: Percent change in plasma insulin against control; format: functional
Rattus norvegicus [16] = test: […] in normal rats at a hypoglycemic dose of 0.028 mmol/kg.; format: functional
Rattus norvegicus [17] = test: […] in normal rats at a hypoglycemic dose of 0.0084 mmol/kg; format: functional
Rattus norvegicus [18] = test: In vivo increase of plasma insulin in normal rats at a hypoglycemic dose of 0.028 […]; format: functional, organism-based
Oryctolagus cuniculus [19] = species: Oryctolagus cuniculus; test: In vitro insulin release was stimulated by the compound at a concentration of 0.9 mmol/L in rabbit pancreas; format: functional; summary of the method: as §2
Rattus norvegicus [20] = test: Blood glucose determined in normal rats at a hypoglycemic dose of 0.17 mmol/kg.
Rattus norvegicus [21] = test: In vivo increase of plasma insulin in normal rats at a hypoglycemic dose of 0.17 mmol/kg.; format: functional, organism-based
Rattus norvegicus [22] = test: Percent change in blood glucose in normal rats at a hypoglycemic dose of 0.60 mmol/kg against control; format: functional; summary of the method: as §1
Rattus norvegicus [23] = test: […] in normal rats at a hypoglycemic dose of 0.60 mmol/kg; format: functional
Rattus norvegicus [24] = test: In vivo increase of plasma insulin in normal rats at a hypoglycemic dose of 0.60 mmol/kg; format: functional, organism-based
Rattus norvegicus [25] = test: Percent change in plasma insulin in normal rats at a hypoglycemic dose of 0.60 mmol/kg against control; format: functional
Rattus norvegicus [26] = test: Percent change in blood glucose in normal rats at a hypoglycemic dose of 0.008 mmol/kg against control; format: functional; summary of the method: as §1
Rattus norvegicus [27] = test: […] in normal rats at a hypoglycemic dose of 0.072 mmol/kg.; format: functional
Rattus norvegicus [28] = test: In vivo increase of plasma insulin in normal rats at a hypoglycemic dose of 0.008 mmol/kg.; format: functional, organism-based
Rattus norvegicus [29] = test: Percent change in blood glucose in normal rats at a hypoglycemic dose of 0.024 mmol/kg against control; format: functional; summary of the method: as §1
Rattus norvegicus [30] = test: […] in normal rats at a hypoglycemic dose of 0.024 mmol/kg.; format: functional
Rattus norvegicus [31] = test: In vivo increase of plasma insulin in normal rats at a hypoglycemic dose of […]; format: functional, organism-based
Rattus norvegicus [32] = test: Percent change in blood glucose in normal rats at a hypoglycemic dose of 0.072 mmol/kg against control; format: functional; summary of the method: as §1
Oryctolagus cuniculus [33] = species: Oryctolagus cuniculus; test: In vitro insulin release was stimulated by the compound at a concentration of 0.1 mmol/L; format: functional; summary of the method: as §2
Rattus norvegicus [34] = test: […] in normal rats at a hypoglycemic dose of 0.008 mmol/kg.; format: functional
Rattus norvegicus [35] = test: In vivo increase of plasma insulin in normal rats at a hypoglycemic dose of […].; format: functional, organism-based
Rattus norvegicus [36] = test: Percent change in blood glucose in normal rats at a hypoglycemic dose of 0.008 mmol/kg. against control; format: functional; conditions: in the assay text read “plasma insulin” for “blood glucose”

SMILES: COc1cccc(C(=O)NCCc2ccc(S(=O)(=O)N3CCN(C4CCCCC4)C3=N)cc2)c1
Insulin release (Oryctolagus cuniculus [5]): 0.98
IC50 (Rattus norvegicus [2]): 20 µM
Insulin release (Oryctolagus cuniculus [6]): 2.08
Blood glucose (Rattus norvegicus [7]): 3.08 mM
Plasma insulin (Rattus norvegicus [8]): 285 pM l-1
Insulin release (Oryctolagus cuniculus [9]): 3.66
Insulin release (Oryctolagus cuniculus [10]): 3.13
Insulin release (Oryctolagus cuniculus [11]): 2.24

SMILES: C/C=C/C(=O)NCCc1ccc(S(=O)(=O)N2CCN(C3CCCCC3)C2=N)cc1
Insulin release (Oryctolagus cuniculus [5]): 1.88
Plasma insulin (Rattus norvegicus [12]): 163 pM l-1
Change (Rattus norvegicus [13]): 71%
Change (Rattus norvegicus [14]): -31% and -42%
IC50 (Rattus norvegicus [2]): 180 µM
Insulin release (Oryctolagus cuniculus [6]): 2.73
Change (Rattus norvegicus [15]): 397%
Blood glucose (Rattus norvegicus [16]): 3.42 mM
Insulin release (Oryctolagus cuniculus [9]): 1.82
Blood glucose (Rattus norvegicus [17]): 4.04 mM
Plasma insulin (Rattus norvegicus [18]): 476 pM l-1

SMILES: N=C1N(C2CCCCC2)CCN1S(=O)(=O)c1ccc(N)cc1
Insulin release (Oryctolagus cuniculus [5]): 1.01
Insulin release (Oryctolagus cuniculus [19]): 3.21
IC50 (Rattus norvegicus [2]): 180 µM
Insulin release (Oryctolagus cuniculus [6]): 1.22
Change (Rattus norvegicus [22]): -21%
Blood glucose (Rattus norvegicus [23]): 4.66 mM
Plasma insulin (Rattus norvegicus [24]): 136 pM l-1
Change (Rattus norvegicus [25]): 42%
Insulin release (Oryctolagus cuniculus [10]): 3.21
Insulin release (Oryctolagus cuniculus [11]): 1.74

Further lines, with some results ahead:

IC50 (Rattus norvegicus [2]): 180 µM
SMILES: N=C(N)NC(=N)NCCc1ccccc1 [PHENFORMIN]
Blood glucose (Rattus norvegicus [1]): 5.52 mM
Change (Rattus norvegicus [3]): -10% and -6%
Plasma insulin (Rattus norvegicus [4]): 86.1 pM l-1

IC50 (Rattus norvegicus [2]): > 500 µM
SMILES: CCCCNC(=O)NS(=O)(=O)c1ccc(C)cc1 [TOLBUTAMIDE]
Insulin release (Oryctolagus cuniculus [5]): 0.95
Insulin release (Oryctolagus cuniculus [19]): 4.23
Blood glucose (Rattus norvegicus [20]): 3.86 mmol/L
Insulin release (Oryctolagus cuniculus [6]): 1.81
Insulin release (Oryctolagus cuniculus [10]): 4.33
Plasma insulin (Rattus norvegicus [21]): 278 pM l-1

IC50 (Rattus norvegicus [2]): 71 µM
SMILES: CCCC(=O)NCCc1ccc(S(=O)(=O)N2CCN(C3CCCCC3)C2=N)cc1
Insulin release (Oryctolagus cuniculus [5]): 1.02
Change (Rattus norvegicus [26]): -17%
Blood glucose (Rattus norvegicus [27]): 3.63 mM
Plasma insulin (Rattus norvegicus [28]): 108 pM l-1
Change (Rattus norvegicus [29]): -38%
Blood glucose (Rattus norvegicus [30]): 3.62 mM
Plasma insulin (Rattus norvegicus [31]): 396 pM l-1
Change (Rattus norvegicus [32]): -38%
Insulin release (Oryctolagus cuniculus [6]): 1.84
Insulin release (Oryctolagus cuniculus [33]): 2.51
Blood glucose (Rattus norvegicus [34]): 4.86 mM
Plasma insulin (Rattus norvegicus [35]): 310 pM l-1
Insulin release (Oryctolagus cuniculus [9]): 3.06
Change (Rattus norvegicus [36]): 12%
Insulin release (Oryctolagus cuniculus [11]): 2.18
